Only some compounds are listed: those with a hit (about 3.1% of all), similar ones and a draw of the others.
Apaf1 inhib – blocks human Apaf-1 apoptosome activity; hit rate 0.71% among 330,000; AID 489030; inhibition, % at 20 µM; reconstituted apoptosome caspase-3 activity, DEVD-Rh110 fluorescence; active = inhibition of at least 40% at 20 µM
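Material: cell-free apoptosome with Apaf-1, procaspase-3 and caspase-9; Buffer or medium: Hepes pH 7.5 with detergent and BSA; Reagent: cytochrome c trigger plus (Z-DEVD)2-Rh110 caspase-3 substrate; Times: compound with Apaf-1, dATP, procaspase-3 30 min, then 50 min reaction, room temperature; Technique: Rh110 fluorescence intensity.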
PREPL inh – human PREPL enzyme inhibition; recombinant PREPL, fluorescence polarization activity-based probe; inhibition, % at 5.96 µM; hit rate 0.68% among 320,000; in the data active = inhibition above about 43%
MEKK2 WT-MEK5 – raises or lowers MEK5 binding to wildtype human MEKK2 PB1 domain; Q9Y2U5; bead flow cytometry, Alexa488-MEK5 binding to MEKK2 WT; actives lie on both sides; binding response (% of control), % at 10 µM; hit rate 1.1% among 290,000; AID 1531; in the data active = binding response below about 67% or above about 130%
MEKK2mut PB1 HTS – signal of MEK5 binding to mutant human MEKK2 PB1 domain. hit rate 0.35% among 290,000. percent response, % at 10 µM. bead flow cytometry, Alexa488-MEK5 binding to MEKK2 mutant; in the data active = percent response above about 24%, passing the limit was not always enough
UBC13 inh – human UBC13 polyubiquitination inhibition; P61088; UBC13 polyubiquitin chain formation, TR-FRET; inhibition, % at 20 µM; hit rate 0.47% among 330,000; AID 485273; in the data active = inhibition above about 45%, passing the limit was not always enough
MEKK3 PB1 HTS – modulators (inhibitors or enhancers) of MEK5 binding to human MEKK3 PB1 domain; binding response (% of control), % at 10 µM; bead-based flow cytometry, Alexa488-MEK5 binding to MEKK3; actives lie on both sides; 0 = blocked by unlabeled MEK5, 100 = vehicle; hit rate 1.4% among 290,000;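 active = binding response more than 3 SD above or below the average of its plate-row segment, actives on both sides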;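 also: Alexa488 bead fluorescence after subtracting the streptavidin-only scavenger bead signal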
Large screens that a line does not name were inactive; ! = not active in a repeat; [ ] = remark or other dose.

CC(=O)c1c(C)[nH]c(C(=O)OCC(=O)N2CCc3ccccc3C2)c1C	none (no result: MEKK2 WT-MEK5, MEKK2mut PB1 HTS, MEKK3 PB1 HTS)
C(C#CCCCCCCCCC[n+]1ccccc1)#CCCCCCCCCC[n+]1ccccc1	MEKK2 WT-MEK5 274, MEKK2mut PB1 HTS 56 (no result: Apaf1 inhib, UBC13 inh)
Cc1cccc(N2CCN(C(=O)c3ccc(NC(=O)C4CCCO4)cc3)CC2C)c1 (centres undefined)	MEKK2 WT-MEK5 -1.0[inhibitor], MEKK3 PB1 HTS 0.0[inhibitor]
Cc1ccc(C)c(OCCCNCc2ccccc2)c1	none
Nc1nc(-c2ccc3c(c2)CCCC3)c(CC(=O)O)s1	none (no result: PREPL inh)
CC(C)[C@]1(c2ccc(Cl)cc2)ON(c2ccccc2C(F)(F)F)C1=O	none (no result: MEKK2 WT-MEK5, MEKK2mut PB1 HTS, MEKK3 PB1 HTS)
O=Cc1c(C(=O)O)n(CC(=O)O)c2ccccc12	MEKK3 PB1 HTS 134
Nc1ccc(Nc2nc(-c3ccncc3)cs2)cc1	PREPL inh 44
CCc1ccc(N(C(=O)c2ccoc2C)C(C(=O)NC2CCCC2)c2ccc(OC)cc2)cc1 (centres undefined)	none
COC(=O)CCC(=O)OC1(C)C(=O)C=C2C=C(C3CC3)N(c3ccccc3)C=C2C1=O (centres undefined)	PREPL inh 47
Cc1ccc(C(=O)C[n+]2ccc(Cc3ccccc3)cc2)cc1	none
CC(CCC(C)C(C)(C)C)[C@@H]1CC[C@H]2C3C[C@H](OS(O)(=S)=S)[C@H]4C[C@H](OS(O)(=S)=S)[C@@H](OS(O)(=S)=S)C[C@]4(C)[C@H]3CC[C@]12C (some centres undefined) (tested in a mixture with another compound)	Apaf1 inhib 87, PREPL inh 46! (no result: MEKK2 WT-MEK5, MEKK2mut PB1 HTS, MEKK3 PB1 HTS)
Clc1ccc2nc(CN3CCCc4ccccc43)cn2c1	PREPL inh 67
CCOc1ccccc1CNC(=O)C1CCN(c2nnc(C)c3c(C)n(-c4ccc(C)cc4)nc23)CC1	Apaf1 inhib 41
Cc1cc(Cl)ccc1OCC(=O)Nc1ccncc1	none
N=C1C(c2ccccc2)=C(O)CN1CCO	none
CCCCn1c(N)c(N(Cc2ccccc2OC)C(=O)CN2C(=O)NC3(CCCC3)C2=O)c(=O)[nH]c1=O	none (no result: MEKK2 WT-MEK5, MEKK2mut PB1 HTS, MEKK3 PB1 HTS)
O=C1OC(c2cccs2)=N/C1=C\c1ccc(-c2ccccc2Cl)o1	MEKK2 WT-MEK5 62, MEKK2mut PB1 HTS 82 (no result: Apaf1 inhib, PREPL inh, UBC13 inh)
O=C(CN1CCN(Cc2ccccc2)CC1)Nc1ccc([N+](=O)[O-])cc1C(=O)Nc1ccccc1F	PREPL inh 43
CC1(C)Cc2[nH]c3ccccc3c2C(C)(C)N1	none
Cc1cccc(NC(=O)Nc2cnccn2)c1C	none
O=C(CCc1ccc(S(=O)(=O)N2CCOCC2)cc1)Nc1c(F)cccc1F	none (no result: MEKK2 WT-MEK5, MEKK2mut PB1 HTS, MEKK3 PB1 HTS)
O=C1Nc2cc(C(=O)NCCN3CCCCCC3)ccc2S/C1=C\c1ccccc1	MEKK2 WT-MEK5 219, MEKK2mut PB1 HTS 43
Cc1nc(Cl)c(C(=O)NCc2ccccc2)c(C)c1[N+](=O)[O-]	none
CCN(CC)CCNC(=O)c1ccc(NC(=O)c2ccc(Cl)c(S(=O)(=O)Nc3ccccc3OC)c2)cc1	MEKK2 WT-MEK5 147 (no result: Apaf1 inhib, PREPL inh, UBC13 inh)
CCN(CC)CCN(C(=O)C1=COCCO1)c1nc2c(OC)ccc(OC)c2s1	none
CCN(CC)c1ccc2c(Cl)c(Br)c(=O)oc2c1	MEKK2 WT-MEK5 -27
C[C@@H]1C=CC(=O)O[C@@H]1c1ccc(C(F)(F)F)cc1	none
Cc1occc1-c1nnc(SCC(N)=O)o1	none
CCc1ccc(N2C(=O)Cc3c2nc(N)c(C#N)c3N)cc1	PREPL inh 44
O=C(O)CCCn1cc(NC(=O)c2sc3ccccc3c2Cl)cn1	none
CCOC(=O)C1(Cc2cccc(F)c2)CCN(Cc2cnn(CC)c2)CC1	none
O=C1CCCC(O)=C1N=Nc1ccc(C(=O)O)cc1	none
O=C(CSc1ccccc1)NNC(=O)c1ccccc1O	none
O=C(NCCC(=O)N1CCC2(CC1)NCCc1[nH]cnc12)c1cccc(Cl)c1	none
C[C@@]12C(=O)N(CC3CC3)CC(=O)N1[C@H](C1CC1)[C@@H]1C(=O)N(c3ccccc3)C(=O)[C@@H]12	none
C(=N\NC1=Nc2cccc3cccc1c23)/c1ccccc1	none
N#CCSc1ccccc1NC(=O)CN1C(=O)C2CC=CCC2C1=O (centres undefined)	none (no result: PREPL inh, MEKK2 WT-MEK5, MEKK2mut PB1 HTS, MEKK3 PB1 HTS)
COc1ccc(S(=O)(=O)N2CCN=C2SCc2cccc(F)c2)cc1	none
CCC(=O)NC(c1cccs1)c1cc([N+](=O)[O-])c2cccnc2c1O (centres undefined)	MEKK3 PB1 HTS 128
